For three compounds, Activity and inhibition results are on record in ChEMBL document CHEMBL4402517, “Rational modification of Mannich base-type derivatives as novel antichagasic compounds: Synthesis, in vitro and in vivo evaluation” (Bioorg Med Chem, 2019).

Data set [1] in a line: Mutagenecity against Salmonella typhimurium TA98 assessed as number of colonies at 200 ug/plate in presence of Sprague-Dawley rat S9 measured after 48 hrs by Ames test (reference value: 4 +/- 2). Type of data set: toxicity, subcellular. Particulars: salmonella enterica subsp. enterica serovar typhimurium, s9, 48 h. Background: The Ames test detects mutagens through reverse mutation in bacteria.

Data set [2] in a line: Mutagenecity against Salmonella typhimurium TA98 assessed as number of colonies at 7.4 ug/plate in absence of Sprague-Dawley rat S9 measured after 48 hrs by Ames test (reference value: 3 +/- 2.6). Particulars: salmonella enterica subsp. enterica serovar typhimurium, s9, 48 h. Type of data set: toxicity.
A short description of data set [3]: Mutagenecity against Salmonella typhimurium TA 100 assessed as number of colonies at 22.2 ug/plate in absence of Sprague-Dawley rat S9 with metabolic activation ug/plate measured after 48 hrs by Ames test (reference value: 35.7 +/- 0.6). The data set is classed as toxicity. Particulars: salmonella enterica subsp. enterica serovar typhimurium, s9, 48 h.
A short description of data set [4]: Mutagenecity against Salmonella typhimurium TA 100 assessed as number of colonies at 66.7 ug/plate in presence of Sprague-Dawley rat S9 with metabolic activation measured after 48 hrs by Ames test (reference value: 47.3 +/- 5.7). Type of data set: toxicity, subcellular. Conditions: salmonella enterica subsp. enterica serovar typhimurium, s9, 48 h.
A short description of data set [5]: Mutagenecity against Salmonella typhimurium TA 102 assessed as number of colonies at 66.7 ug/plate in presence of Sprague-Dawley rat S9 with metabolic activation measured after 48 hrs by Ames test (reference value: 72 +/- 1). The data set is classed as toxicity, subcellular. Particulars: salmonella enterica subsp. enterica serovar typhimurium, s9, 48 h.
Data set [6] is described as follows: Mutagenecity against Salmonella typhimurium TA 100 assessed as number of colonies at 7.4 ug/plate in absence of Sprague-Dawley rat S9 with metabolic activation measured after 48 hrs by Ames test (reference value: 35.7 +/- 0.6). Type of data set: toxicity. Particulars: salmonella enterica subsp. enterica serovar typhimurium, s9, 48 h.
Data set [7] is described as follows: Mutagenecity against Salmonella typhimurium TA97a assessed as number of colonies at 22.2 ug/plate in presence of Sprague-Dawley rat S9 with metabolic activation measured after 48 hrs by Ames test (reference value: 55 +/- 7.1). Type of data set: toxicity, subcellular. Particulars: salmonella enterica subsp. enterica serovar typhimurium, s9, 48 h.
Data set [8] can be described thus: Toxicity in BALB/c mouse infected with Trypanosoma cruzi MHOM/Pe/2011/Arequipa;DTU 5 bloodstream trypomastigote assessed as change in serum uric acid level in chronic phase at 20 mg/kg/day, po administered for 5 consecutive days starting from day 70 post infection measured on day 100 post infection relative to control. Conditions: in vivo. Type of data set: organism-based.

Data set [9] deals with Trypanosoma cruzi. The data set is described as follows: Antitrypanosomal activity against Trypanosoma cruzi MHOM/Pe/2011/Arequipa;DTU 5 epimastigote assessed as effect on parasite glycolytic pathway by measuring increase in succinate excretion at IC50 after 72 hrs by H NMR method relative to control. The data set is classed as functional. The method in brief: (§1)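 Cells were spun at 800 × g for 10 min and culture supernatants analysed by 1H NMR. Catabolite peaks were expressed as % variation versus untreated parasites.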

The nature of data set [10]: Toxicity in BALB/c mouse infected with Trypanosoma cruzi MHOM/Pe/2011/Arequipa;DTU 5 bloodstream trypomastigote assessed as change in serum uric acid level in acute phase at 20 mg/kg/day, po administered for 5 consecutive days starting from day 8 post infection and measured on day 100 post infection by biochemical analysis relative to control. Type of data set: organism-based. Particulars: in vivo.

Data set [11] can be described thus: Mutagenecity against Salmonella typhimurium TA1535 assessed as number of colonies at 22.2 ug/plate in absence of Sprague-Dawley rat S9 measured after 48 hrs by Ames test (reference value: 13.3 +/- 2.5). Type of data set: toxicity. Particulars: salmonella enterica subsp. enterica serovar typhimurium, s9, 48 h.
A short description of data set [12]: Toxicity in BALB/c mouse infected with Trypanosoma cruzi MHOM/Pe/2011/Arequipa;DTU 5 bloodstream trypomastigote assessed as change in serum lactate dehydrogenase level in chronic phase at 20 mg/kg/day, po administered for 5 consecutive days starting from day 70 post infection measured on day 100 post infection relative to control. Type of data set: organism-based. Conditions: in vivo.

The subject of data set [13] is Trypanosoma cruzi. The experiment in a line: Antitrypanosomal activity against Trypanosoma cruzi MHOM/Pe/2011/Arequipa;DTU 5 bloodstream trypomastigotes infected in BALB/c mouse assessed as decrease in splenomegaly in acute phase at 20 mg/kg/day, po administered for 5 consecutive days starting from day 8 post infection relative to untreated control. The data set is classed as functional. Also noted: scale not given: the % may be the effect or the level left. The gist of the method:
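Female BALB/c mice (three per group) were infected i.p. with 5 × 10^5 Arequipa trypomastigotes and dosed orally at 20 mg/kg/day for 5 days in 5% DMSO/0.5% HPMC. Controls were uninfected and vehicle-only groups. At the end of the experiment spleens were weighed and expressed as % of body weight.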

The nature of data set [14]: Mutagenecity against Salmonella typhimurium TA97a assessed as number of colonies at 22.2 ug/plate in absence of Sprague-Dawley rat S9 with metabolic activation measured after 48 hrs by Ames test ( Rvb = 37 +/- 6.5). Type of data set: toxicity. Conditions: salmonella enterica subsp. enterica serovar typhimurium, s9, 48 h.
The nature of data set [15]: Mutagenecity against Salmonella typhimurium TA98 assessed as number of colonies at 7.4 ug/plate in presence of Sprague-Dawley rat S9 measured after 48 hrs by Ames test (reference value: 4 +/- 2). Conditions: salmonella enterica subsp. enterica serovar typhimurium, s9, 48 h. Type of data set: toxicity, subcellular.
The nature of data set [16]: Mutagenecity against Salmonella typhimurium TA 100 assessed as number of colonies at 22.2 ug/plate in presence of Sprague-Dawley rat S9 with metabolic activation e measured after 48 hrs by Ames test (reference value: 47.3 +/- 5.7). The data set is classed as toxicity, subcellular. Conditions: salmonella enterica subsp. enterica serovar typhimurium, s9, 48 h.
Data set [17] can be described thus: Mutagenecity against Salmonella typhimurium TA 102 assessed as number of colonies at 66.7 ug/plate in absence of Sprague-Dawley rat S9 with metabolic activation measured after 48 hrs by Ames test (reference value: 78.7 +/- 7.8). The data set is classed as toxicity. Conditions: salmonella enterica subsp. enterica serovar typhimurium, s9, 48 h.
The subject of data set [18] is Trypanosoma cruzi. The data set is described as follows: Inhibition of Trypanosoma cruzi MHOM/Pe/2011/Arequipa;DTU 5 epimastigote Fe-SOD at 25 uM. The gist of the method:
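Fe-SOD excreted by exponentially growing T. cruzi Arequipa epimastigotes cultured in supplemented MTL at 28 °C. Protein quantified by Bradford. SOD activity measured by the Beyer–Fridovich method. IC50 from inhibition curves by nonlinear regression. Mean of three independent determinations ± standard deviation.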

A short description of data set [19]: Toxicity in BALB/c mouse infected with Trypanosoma cruzi MHOM/Pe/2011/Arequipa;DTU 5 bloodstream trypomastigote assessed as change in serum urea level in chronic phase at 20 mg/kg/day, po administered for 5 consecutive days starting from day 70 post infection measured on day 100 post infection relative to control. The data set is classed as organism-based. Particulars: in vivo.

Data set [20] can be described thus: Toxicity in BALB/c mouse infected with Trypanosoma cruzi MHOM/Pe/2011/Arequipa;DTU 5 bloodstream trypomastigote assessed as decrease in serum alkaline phosphatase level in chronic phase at 20 mg/kg/day, po administered for 5 consecutive days starting from day 70 post infection and measured at day 76 post infection relative to control. Type of data set: organism-based. Also noted: scale not given: the % may be the effect or the level left. Conditions: in vivo.

In data set [21] the test system is Trypanosoma cruzi. The data set is described as follows: Antitrypanosomal activity against Trypanosoma cruzi MHOM/Pe/2011/Arequipa;DTU 5 epimastigote assessed as effect on parasite glycolytic pathway by measuring decrease in succinate excretion at IC50 after 72 hrs by H NMR method relative to control. Type of data set: functional. The arrangement: scale not given: the % may be the effect or the level left. The method in brief:
as §1

Data set [22] in a line: Toxicity in BALB/c mouse infected with Trypanosoma cruzi MHOM/Pe/2011/Arequipa;DTU 5 bloodstream trypomastigote assessed as increase in serum total bilirubin level in chronic phase at 20 mg/kg/day, po administered for 5 consecutive days starting from day 70 post infection measured on day 100 post infection relative to control. Type of data set: organism-based. Conditions: in vivo.

Data set [23] can be described thus: Toxicity in BALB/c mouse infected with Trypanosoma cruzi MHOM/Pe/2011/Arequipa;DTU 5 bloodstream trypomastigote assessed as increase in serum total bilirubin level in chronic phase at 20 mg/kg/day, po administered for 5 consecutive days starting from day 70 post infection and measured at day 76 post infection relative to control. The data set is classed as organism-based. Conditions: in vivo.

The test system of data set [24] is Trypanosoma cruzi. The data set is described as follows: Antitrypanosomal activity against Trypanosoma cruzi MHOM/Pe/2011/Arequipa;DTU 5 epimastigote assessed as effect on parasite glycolytic pathway by measuring change in succinate excretion after 72 hrs by H NMR method. Type of data set: functional, organism-based. The method in brief: as §1

Active and inactive are the calls of the source. The calls are words filed in the database; no cut-off is given here. Some results are limits rather than exact numbers.

With `O=C(CCN1CCN(c2ccc(Cl)cc2)CC1)c1ccc(O)cc1`, the Activity in data set [1] amounted to 2.7; in data set [2] it was 4; in data set [3], 34.3; in data set [4] it was 54.7; in data set [5], 72.3; in data set [6], 32.3. The Activity in data set [7] is listed as 38.3; in [8], above 10%; in the data set with Trypanosoma cruzi [9] it was 34%; in data set [10], above 10%; in [11] it was 4; in data set [12], above 10%. The Activity is reported as 44% in the data set with Trypanosoma cruzi [13]; 35.7 in data set [14]; 6 in data set [15]; 47.3 in data set [16]; 73.3 in data set [17].

As for `O=C(CCN1CCN(c2ccc(C(F)(F)F)cc2)CC1)c1ccc(O)cc1`, the inhibition result with Trypanosoma cruzi [18] was “Active”. For the same compound, the Activity in data set [19] is reported as above 10%; in data set [20], “<= 10%”; with Trypanosoma cruzi [21], 80%; in [22], “<= 20%”; in data set [23], above 40%.

Consider `O=C(Cn1ccnc1[N+](=O)[O-])NCc1ccccc1` [BENZNIDAZOLE], for which the result in the data set with Trypanosoma cruzi [24] was Active.
